Experimental data reported in ChEMBL document CHEMBL1152315, “Benzophenone derivatives from the fruits of Garcinia multiflora and their anti-inflammatory activity” (J Nat Prod, 2009).

Legend:
[1] = Antiinflammatory activity in human neutrophils assessed as inhibition of fMet-Leu-Phe/Cytochalasin B-induced superoxide anion generation treated 5 mins before fMet-Leu-Phe/Cytochalasin B challenge by spectrophotometry; type: functional, cell-based; settings: Neutrophil
In short: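 Donor neutrophils (6 × 10^5/mL, Ca2+-free HBSS pH 7.4) were given 0.5 mg/mL ferricytochrome c and 1 mM Ca2+, held at 37 °C for 2 min, then exposed to compound (10-0.01 µg/mL) or DMSO for 5 min. Cytochalasin B (1 µg/mL) was added for 3 min, then fMLP (100 nM) for 10 min. SOD-inhibitable cytochrome c reduction was read at 550 nm (ε 21.1/mM/10 mm).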

[2] = Antiinflammatory activity in human neutrophils assessed as inhibition of fMet-Leu-Phe/Cytochalasin B-induced elastase release treated 5 mins before fMet-Leu-Phe/Cytochalasin B challenge; type: functional, cell-based; settings: Neutrophil
In short: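 Neutrophils from venous blood of healthy adult donors (20-28 y), isolated by dextran sedimentation, Ficoll Hypaque and hypotonic erythrocyte lysis; 6 × 10^5/mL with MeO-Suc-Ala-Ala-Pro-Val-p-nitroanilide substrate (100 µM), 37 °C for 2 min, then compound for 5 min. Stimulated with fMLP (100 nM)/CB (0.5 µg/mL). Absorbance at 405 nm monitored continuously; expressed as percent of drug-free activated control.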

SMILES | IC50 [1] | IC50 [2]
CC(C)=CC[C@H]1C[C@@]23C[C@@H](CC=C(C)C)C(C)(C)[C@@](CC=C(C)C)(C(=O)C(C(=O)c4ccccc4)=C2OC1(C)C)C3=O | 0.88 µM | 1.16 µM
C=C(C)[C@@H](CC=C(C)C)C[C@@]12C[C@@H](CC=C(C)C)C(C)(C)[C@]3(C=CC(C)(C)OC3=C(C(=O)c3cccc(O)c3)C1=O)C2=O [13-HYDROXYGARCIMULTIFLORONE B] | 0.4 µM | 0.86 µM
CC[C@H](CC[C@@H](C)[C@H]1CC[C@H]2[C@@H]3CC=C4CC(=O)CC[C@]4(C)[C@H]3CC[C@]12C)C(C)C [BETA-SITOSTENONE] | > 30 µM | > 30 µM
CC(C)=CCC/C(C)=C/CC/C(C)=C/CC[C@]1(C)CCc2cc(O)cc(C)c2O1 [DELTA-TOCOTRIENOL] | 14.8 µM | 15.1 µM
c1ccc2c(c1)[I+]c1ccccc1-2 [DIPHENYLENEIODONIUM] | 1.7 µM | 
COc1cc2ccc(=O)oc2c(OC)c1OC [FRAXIDIN METHYL ETHER] | > 30 µM | > 30 µM
CC(C)=CCC1=C2OC(C)(C)[C@@H](CC=C(C)C)C[C@@]23C[C@@H](CC=C(C)C)C(C)(C)[C@@](C(=O)c2ccccc2)(C1=O)C3=O [GARCIMULTIFLORONE A] | 5.58 µM | 4.65 µM
C=C(C)[C@@H](CC=C(C)C)C[C@@]12C[C@@H](CC=C(C)C)C(C)(C)[C@]3(C=CC(C)(C)OC3=C(C(=O)c3ccccc3)C1=O)C2=O [GARCIMULTIFLORONE B] | 0.11 µM | 0.14 µM
C=C(C)[C@@H](CC=C(C)C)C[C@@]12C[C@H]3C[C@@H](C(C)(C)O)[C@](C(=O)c4ccccc4)(C1=O)C(=O)[C@@](CC(O)C(C)(C)O)(C2=O)C3(C)C (some centres not stated) [GARCIMULTIFLORONE C] | 7.21 µM | 12.1 µM
O=S(=O)(F)Cc1ccccc1 [PHENYLMETHYLSULFONYLFLUORIDE] |  | 204 µM
COc1cc2ccc(=O)oc2cc1OC [SCOPARONE] | > 30 µM | > 30 µM
CC(C)=CCC/C(C)=C/CC/C(C)=C/CC/C=C(\C)CC/C=C(\C)CCC=C(C)C [SQUALENE] | > 30 µM | > 30 µM
